What was measured:
[1] = tested on: Rattus norvegicus; test: Biodistribution of compound in rat liver at 1440 min after intravenous administration; type: ADME, organism-based; conditions: in vivo, 24 h
How it was run: (§1)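 Time course in Sprague-Dawley rats after lateral tail-vein injection of the 99mTc complex in normal saline (~12.5 μCi/mL) at ~25 μCi/kg. Tissues were sampled at the stated times, washed with saline, blotted, weighed and γ-counted to give percent injected dose per g. Values are averages of male and female rats.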

[2] = tested on: Rattus norvegicus; test: Biodistribution of compound in rat heart at 45 min after intravenous administration; type: ADME, organism-based; conditions: in vivo, 0.75 h; how it was run: as §1
[3] = tested on: Rattus norvegicus; test: Biodistribution of compound in rat kidney at 360 min after intravenous administration; type: ADME, organism-based; conditions: in vivo, 6 h; how it was run: as §1
[4] = tested on: Rattus norvegicus; test: Biodistribution of compound in rat bone at 5 min after intravenous administration; type: ADME, organism-based, Bone element; conditions: in vivo; how it was run: as §1
[5] = tested on: Rattus norvegicus; test: Biodistribution of compound in rat lungs at 180 min after intravenous administration; type: ADME, organism-based, Lung; conditions: in vivo, 3 h
How it was run: (§2)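 Rats received the 99mTc complex in normal saline (~12.5 μCi/mL) by lateral tail vein injection at ~25 μCi/kg and were killed by cervical dislocation at the stated time. Tissues were washed with saline, blotted, weighed and γ-counted to give percent injected dose/g. Time-course values are averages of male and female rats.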

[6] = tested on: Rattus norvegicus; test: Biodistribution of compound in rat urine at 360 min after intravenous administration; type: ADME, organism-based; conditions: in vivo, 6 h; how it was run: as §2
[7] = tested on: Rattus norvegicus; test: Biodistribution of compound in rat bone at 1440 min after intravenous administration; type: ADME, organism-based, Bone element; conditions: in vivo, 24 h; how it was run: as §1
[8] = tested on: Rattus norvegicus; test: Biodistribution of compound in rat kidney at 90 min after intravenous administration; type: ADME, organism-based; conditions: in vivo, 1.5 h; how it was run: as §1
[9] = Biodistribution of compound in rat muscle after 5 min of administration.; type: ADME, organism-based, Muscle tissue; conditions: in vivo
How it was run: (§3)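 Female Sprague-Dawley rats (150–200 g) received the complex in normal saline (~12.5 μCi/mL) through a lateral tail vein at ~25 μCi/kg. Rats were killed by cervical dislocation 5 min after injection. Tissues were washed with saline, blotted, weighed and γ-counted to give percent injected dose/g tissue.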

[10] = tested on: Rattus norvegicus; test: Biodistribution of compound in rat liver at 180 min after intravenous administration; type: ADME, organism-based; conditions: in vivo, 3 h; how it was run: as §1
[11] = tested on: Rattus norvegicus; test: Biodistribution of compound in rat lungs at 5 min after intravenous administration; type: ADME, organism-based, Lung; conditions: in vivo; how it was run: as §2
[12] = tested on: Rattus norvegicus; test: Biodistribution of compound in rat blood at 360 min after intravenous administration; type: ADME, organism-based; conditions: in vivo, 6 h; how it was run: as §1
[13] = tested on: Rattus norvegicus; test: Biodistribution of compound in rat bone at 45 min after intravenous administration; type: ADME, organism-based, Bone element; conditions: in vivo, 0.75 h; how it was run: as §1
[14] = tested on: Rattus norvegicus; test: Biodistribution of compound in rat muscle at 1440 min after intravenous administration; type: ADME, organism-based, Muscle tissue; conditions: in vivo, 24 h; how it was run: as §2
[15] = tested on: Rattus norvegicus; test: Biodistribution of compound in rat eye at 1440 min after intravenous administration; type: ADME, organism-based; conditions: in vivo, 24 h; how it was run: as §1
[16] = tested on: Rattus norvegicus; test: Biodistribution of compound in rat bone marrow at 360 min after intravenous administration; type: ADME, organism-based; conditions: in vivo, 6 h; how it was run: as §1
[17] = tested on: Rattus norvegicus; test: Biodistribution of compound in rat heart after 5 min of administration.; type: ADME, organism-based; conditions: in vivo; how it was run: as §3
[18] = tested on: Rattus norvegicus; test: Biodistribution of compound in rat kidney after 5 min of administration.; type: ADME, organism-based; conditions: in vivo; how it was run: as §3
[19] = tested on: Rattus norvegicus; test: Biodistribution of compound in rat heart at 5 min after intravenous administration; type: ADME, organism-based; conditions: in vivo; how it was run: as §1
[20] = tested on: Rattus norvegicus; test: Biodistribution of compound in rat kidney at 180 min after intravenous administration; type: ADME, organism-based; conditions: in vivo, 3 h; how it was run: as §1
[21] = tested on: Rattus norvegicus; test: Biodistribution of compound in rat blood at 5 min after intravenous administration; type: ADME, organism-based; conditions: in vivo; how it was run: as §1
[22] = tested on: Rattus norvegicus; test: Biodistribution of compound in rat liver at 5 min after intravenous administration; type: ADME, organism-based; conditions: in vivo; how it was run: as §2
[23] = tested on: Rattus norvegicus; test: Biodistribution of compound in rat lungs at 90 min after intravenous administration; type: ADME, organism-based, Lung; conditions: in vivo, 1.5 h; how it was run: as §2
[24] = tested on: Rattus norvegicus; test: Biodistribution of compound in rat bone marrow at 5 min after intravenous administration; type: ADME, organism-based; conditions: in vivo; how it was run: as §1
[25] = tested on: Rattus norvegicus; test: Biodistribution of compound in rat gonads at 45 min after intravenous administration; type: ADME, organism-based, Gonad; conditions: in vivo, 0.75 h; how it was run: as §1
[26] = tested on: Rattus norvegicus; test: Biodistribution of compound in rat liver at 360 min after intravenous administration; type: ADME, organism-based; conditions: in vivo, 6 h; how it was run: as §2
[27] = tested on: Rattus norvegicus; test: Biodistribution of compound in rat blood after 5 min of administration.; type: ADME, organism-based; conditions: in vivo; how it was run: as §3
[28] = tested on: Rattus norvegicus; test: Biodistribution of compound in rat kidney at 5 min after intravenous administration; type: ADME, organism-based; conditions: in vivo; how it was run: as §1
[29] = tested on: Rattus norvegicus; test: Biodistribution of compound in rat heart at 360 min after intravenous administration; type: ADME, organism-based; conditions: in vivo, 6 h; how it was run: as §1
[30] = tested on: Rattus norvegicus; test: Biodistribution of compound in rat brain after 5 min of administration; type: ADME, organism-based; conditions: in vivo
[31] = tested on: Rattus norvegicus; test: Biodistribution of compound in rat heart at 180 min after intravenous administration; type: ADME, organism-based; conditions: in vivo, 3 h; how it was run: as §1
[32] = tested on: Rattus norvegicus; test: Biodistribution of compound in rat eye at 90 min after intravenous administration; type: ADME, organism-based; conditions: in vivo, 1.5 h; how it was run: as §1
[33] = tested on: Rattus norvegicus; test: Biodistribution of compound in rat liver after 5 min of administration.; type: ADME, organism-based; conditions: in vivo; how it was run: as §3
[34] = tested on: Rattus norvegicus; test: Biodistribution of compound in rat bone at 360 min after intravenous administration; type: ADME, organism-based, Bone element; conditions: in vivo, 6 h; how it was run: as §1
[35] = tested on: Rattus norvegicus; test: Biodistribution of compound in rat lungs at 1440 min after intravenous administration; type: ADME, organism-based, Lung; conditions: in vivo, 24 h; how it was run: as §2

- Dose/g [1]: 0.2 % dose/organ
- Dose/g [2]: 2.83 % dose
- Dose/g [3]: 1.5 % dose
- Dose/g [4]: 3.8 % dose/organ
- Dose/g [5]: 0.81 % dose/organ
- Dose/ml [6]: 11 % dose
- Dose/g [7]: 1.7 % dose/organ
- Dose/g [8]: 3.9 % dose/organ
- Dose/g [9]: 0.61%
- Dose/g [10]: 1 % dose/organ
- Dose/g [11]: 1.4 % dose/organ
- Dose/ml [12]: 0.15 % dose
- Dose/g [13]: 2.6 % dose/organ
- Dose/g [14]: 56 % dose/organ
- Dose/g [15]: 0.01 % dose/organ
- Dose/g [16]: 0.11 % dose/organ
- Dose/g [17]: 3.4%
- Dose/g [18]: 6.7%
- Dose/g [19]: 2.51 % dose
- Dose/g [20]: 2 % dose
- Dose/ml [21]: 1.06 % dose
- Dose/g [22]: 5.6 % dose/organ
- Dose/g [23]: 1.17 % dose/organ
- Dose/g [24]: 0.43 % dose/organ
- Dose/g [25]: 0.089 % dose
- Dose/g [26]: 0.9 % dose/organ
- Dose/g [27]: 0.1%
- Dose/g [28]: 7.1 % dose
- Dose/g [29]: 2.81 % dose
- Dose/g [30]: 0.02%
- Dose/g [31]: 2.44 % dose
- Dose/g [32]: 0.021 % dose
- Dose/g [33]: 0.67%
- Dose/g [34]: 1.4 % dose
- Dose/g [35]: 0.18 % dose/organ
Substance: Bis(1,2,3,5-tetramethylbenzene)technetium
